Measurements from ChEMBL document CHEMBL1121797, “Studies on chiral interactions of 1-(2,5-dimethoxy-4-methylphenyl)-2-aminopropane and the corresponding N-hydroxy metabolites with cytochrome P-450” (J Med Chem, 1981).

Tests used:
[1] = Initial rates of formation of metabolic intermediate Cytochrome P-450 at compound concentration of 30 uM; type: ADME
Procedure, shortened: (§1)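 Rabbit liver microsomes at 2 mg protein/mL with 0.1 mM EDTA, 37 °C, substrate 30 μM. Complex formation started with 0.4 mM NADPH and followed by dual-wavelength absorbance, 457 vs 500 nm. Initial rate is the initial slope, ΔA×10^4 per nmol P-450 per min. Extent is the plateau absorbance. Lag is the time from NADPH addition to first 457-nm chromophore. Triplicate or single runs.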

[2] = Initial rates of formation of metabolic intermediate Cytochrome P-450 at compound concentration of 7.5-120 uM; type: ADME
Procedure, shortened: (§2)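 Rabbit liver microsomes at 2 mg protein/mL with 0.1 mM EDTA, 37 °C, NADPH-dependent. Substrate tested at several concentrations. ΔA457–500 nm followed against time. Rate is the initial slope per nmol P-450 per min; extent is the plateau absorbance. Runs disturbed by a transient 450-nm species were discarded.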

[3] = Initial rates of formation of metabolic intermediate Cytochrome P-450 with compound concentration of 150 uM; type: ADME
Procedure, shortened: (§3)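 Cross-inhibition in NADPH-supplemented rabbit liver microsomes at 37 °C. Preincubation with amine at 30, 150 or 300 μM while 457-nm complex formation was monitored. Once it plateaued (6–8 min), racemic hydroxylamine was added at 300 μM. Initial rate and plateau extent were read from ΔA457–500 nm vs time, per nmol P-450.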

[4] = Initial rates of formation of metabolic intermediate Cytochrome P-450 with compound concentration of 30 uM; type: ADME; procedure, shortened: as §3
[5] = Initial rates of formation of metabolic intermediate Cytochrome P-450 with compound concentration of 300 uM; type: ADME; procedure, shortened: as §3
[6] = Extent rates of formation of metabolic intermediate Cytochrome P-450 at compound concentration of 30 uM; type: ADME; procedure, shortened: as §1
Cytochrome P450 2C19 = Cytochrome P450 2C19 (Homo sapiens, UniProt P33261); assay: Apparent binding affinity constant of compound (1.8-60.0) for Cytochrome P450; type: ADME, Oryctolagus cuniculus; conditions: read-out: Ks
Sequence of Cytochrome P450 2C19 (P33261 whole entry): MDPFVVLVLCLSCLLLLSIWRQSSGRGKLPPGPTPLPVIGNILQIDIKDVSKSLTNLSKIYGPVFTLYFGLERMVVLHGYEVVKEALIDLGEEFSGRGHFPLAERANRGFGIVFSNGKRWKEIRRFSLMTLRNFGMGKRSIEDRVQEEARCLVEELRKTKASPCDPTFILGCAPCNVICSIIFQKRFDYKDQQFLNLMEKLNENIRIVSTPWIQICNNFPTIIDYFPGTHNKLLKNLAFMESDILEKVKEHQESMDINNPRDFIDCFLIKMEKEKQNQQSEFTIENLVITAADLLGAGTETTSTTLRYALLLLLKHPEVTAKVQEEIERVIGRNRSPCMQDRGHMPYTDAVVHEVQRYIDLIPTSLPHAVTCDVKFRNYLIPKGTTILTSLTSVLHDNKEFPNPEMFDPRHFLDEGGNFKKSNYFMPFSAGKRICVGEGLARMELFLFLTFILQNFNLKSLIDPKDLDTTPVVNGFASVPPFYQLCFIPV

[7] = Extent rates of formation of metabolic intermediate Cytochrome P-450 at compound concentration of 7.5-120 uM; type: ADME; procedure, shortened: as §2
[8] = Lag time between the addition of compound (30 uM) and the first appearance of chromophore; type: ADME; procedure, shortened: as §1

Work on `COc1cc(C[C@H](C)N)c(OC)cc1C` yielded a Rate [1] of 3.1, a Rate [2] of 0 and a Rate [3] of 1.5. The Rate [4] was 1.7, the Rate [5] was 1.1 and the Extent [6] was 29. For the same compound, the Kd (Cytochrome P450 2C19) was 6 µM, the Extent [7] was 0 and the Lag time [8] was 136 s.
